High-throughput results as filed in PubChem.
S1P3 ag: agonists of human S1P3 receptor. Q99500. S1P3 NFAT-BLA reporter cells, agonism, FRET ratio; relative to 1 µM S1P, basal subtracted. activation, % at 4.5 µM. hit rate 0.1% among 60,000. AID 373;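 active means activation above the screen-wide mean plus 3 SD, cut at about 4.5% in these data, passing the limit was not always enough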
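material = human S1P3 NFAT-BLA reporter CHO cells | schedule = 4 h compound at 37 °C, 2 h substrate at RT | measured by = fluorescent BLA substrate, ex 405 nm, em 460/535 nm ratio | controls = 1 µM S1P reference | replication = primary once, confirmation triplicate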
M1 antagonist: M1 muscarinic receptor (rat) antagonism | P08482 | B-score at 10 µM | hit rate 3.4% among 64,000 | CHO-M1 cells, Fluo-4 calcium, ACh EC80 antagonist mode; hits give low values;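 active means calcium fluorescence response, raw or row-and-column corrected B-score, differing from the plate sample mean either way at a set confidence level, mostly lower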
S1P1 ag pot: agonists and agonism potentiators of human S1P1 receptor | P21453 | S1P1 CRE-bla cells, forskolin, beta-lactamase FRET, potentiator mode; S1P1 agonist co-added at EC20, 2 nM; 100% = saturating reference agonist, 0% = basal | activation, % at 9.5 µM | hit rate 0.57% among 56,000 | AID 449;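 active means activation above a cutoff set at the mean activation of all tested compounds plus 3 SD, cut at about 54% in these data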;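 further: forskolin at 4 µM as EC80 and the EC20 agonist is SEW2871; 100% = SEW2871 at its EC100 plus forskolin at EC80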
D1 allo mod: allosterically modulates the human D1 dopamine receptor; P21728; HEK293 D1, CRE-luciferase, dopamine EC30 potentiation; actives deviate in either direction; B-score at 10 µM; hit rate 5.9% among 58,000;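 active means luminescence count or its row- and column-corrected plate score outside the 99.7% band of the plate's sample wells, on either side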
Target sequence (P21728 whole entry, looked up): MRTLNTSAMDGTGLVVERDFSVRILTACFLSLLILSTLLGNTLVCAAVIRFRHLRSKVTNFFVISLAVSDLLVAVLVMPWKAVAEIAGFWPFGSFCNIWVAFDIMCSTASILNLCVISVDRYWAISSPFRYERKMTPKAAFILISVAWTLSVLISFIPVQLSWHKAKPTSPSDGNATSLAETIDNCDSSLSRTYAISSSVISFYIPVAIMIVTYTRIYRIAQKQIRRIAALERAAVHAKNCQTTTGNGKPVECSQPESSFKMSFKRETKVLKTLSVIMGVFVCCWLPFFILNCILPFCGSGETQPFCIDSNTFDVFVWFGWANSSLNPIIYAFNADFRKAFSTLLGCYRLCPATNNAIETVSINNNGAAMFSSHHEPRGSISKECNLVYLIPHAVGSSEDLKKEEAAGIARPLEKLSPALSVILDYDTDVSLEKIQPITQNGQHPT
M1 agonist: agonists of M1 muscarinic receptor; CHO-M1 cells, Fluo-4 calcium fluorescence, agonist mode; hits give high values; B-score at 10 µM; hit rate 3% among 64,000;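 active means fluorescence rise, raw or as B-score row- and column-corrected plate score, outside the 99.7% band of its plate's samples, either direction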
M1 agonist conf: rat M1 muscarinic agonism, confirmation | shares compounds with M1 agonist | CHO-M1 cells, Fluo-4 calcium fluorescence, agonist mode; actives lie on both sides | fluorescence change (max-min) at 10 µM | hit rate 19% among 1,700;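 active means fluorescence change differs from the solvent-only DMSO control mean at a set confidence level in both duplicate runs; inconclusive means differs from solvent-only control mean in just one of two runs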;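 further: an EC20 dose of acetylcholine follows compound addition during the same imaging run; raw fluorescence intensity difference in instrument units with no normalization to controls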
M4 ag counter: counter-screen for M1 agonists: activity at rat M4 receptor; hit rate 9% among 1,700; fluorescence change (max-min) at 10 µM; CHO M4/Gqi5 cells, Fluo-4 calcium fluorescence, agonist mode; actives lie on both sides; shares compounds with M1 agonist;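 active means fluorescence change differing from the plate's solvent-only control wells at 99.7% confidence in both duplicates, whether higher or lower; inconclusive means differs from solvent controls in only one of two duplicates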
Active calls of the source: *; ? = inconclusive; / = no result given; + = active, no number. The list is not random: actives were taken first. Their share in the collection is about 11%.

SMILES | S1P3 ag | M1 antagonist | S1P1 ag pot | D1 allo mod | M1 agonist | M1 agonist conf | M4 ag counter
O=C(NCc1ccco1)C(Cc1ccccc1)N1C(=O)C2C3C=CC(C3)C2C1=O (stereo not given) | -0.7 | -0.891 | 11.1 | -1.19 | 4.53* | ? | -44.6
CCOC(=O)c1ccc(S(=O)(=O)n2c(CN3CCCCC3)nc3ccccc32)cc1 | -0.5 | -0.46 | -5.9 | 2.12 | 0.28 | / | /
COC(=O)c1cc(CSc2nc3ccc(C)cc3[nH]2)oc1C | / | -0.357 | / | / | -1.1 | / | /
COc1ccc(S(=O)(=O)NCCc2csc(C)n2)cc1C | -0.3 | 0.476 | -4.1 | -1.38 | -1.66 | / | /
CCOc1ccc(OCC)c(NC(=O)CN2CCN(c3cccc(C)c3C)CC2)c1 | / | -0.566 | / | / | 0.0629 | / | /
O=C(CSCC(=O)N1CCCCC1)Nc1nc(-c2cccs2)cs1 | -0.4 | -1.81 | 59.7 | -2.04 | 5.65* | 8.47 | -11.1
O=C1C2=C(Nc3ccccc3SC2c2ccco2)c2ccccc21 (stereo not given) | -1.6 | 0.14 | 9.4 | -0.765 | + | ? | -65.1
Cc1cc(=O)oc2ccc(OC(=O)c3cccc(S(=O)(=O)N4CCOCC4)c3)cc12 | -0.2 | -0.602 | / | -0.402 | 4.78* | ? | -37.6
O=C(OCc1nnc(-c2ccccc2)o1)c1ccc2c(c1)OCCO2 | -0.3 | -1.49 | 4.2 | 1.2 | -0.875 | / | /
O=C(Nc1ccc(N2CCOCC2)c(F)c1)c1ccncc1 | -0.8 | -1.37 | 15.9 | 0.328 | 0.668 | / | /
CC(C(=O)Nc1ccccc1-c1ccccc1)N1CCN(C(=O)c2ccco2)CC1 (stereo not given) | 0.2 | 0.0849 | 8.8 | 0.476 | -0.335 | / | /
O=C(CNc1ccc(Oc2ccccc2)cc1)N1CCOCC1 | -0.2 | -0.717 | -1.5 | -1.75 | 2.83* | ? | ?
O=C(CSCC(=O)N1CCCCC1)Nc1nc(-c2ccc(Cl)s2)cs1 | -1.5 | -0.591 | 42.5 | / | 4.8* | ? | -29.7
CCc1nn2c(=O)cc(CSc3nc4sc5c(c4c(=O)n3C)CCCC5)nc2s1 | -0.3 | -0.373 | -38.6 | 0.208 | -0.907 | / | /
CCCOc1ccc2oc(=O)c3c(c2c1)CCCN3C(=O)CN1CCN(C(=O)c2ccco2)CC1 | -0.6 | -1.62 | -1.2 | -0.323 | -0.664 | / | /
CCOC(=O)c1[nH]c(C)c(C(=O)OCC)c1C | 0.6 | 0.135 | -34.2 | 4.24 | 0.0367 | / | /
CCN(CC)c1ccc2c(C)c(-c3ccc(N)cc3)c(=O)oc2c1 | 0.8 | 0.874 | -6.8 | -0.00672 | 0.505 | / | /
CC(=O)[C@H]1[C@@H]2C(=O)N(c3cccc(Cl)c3)C(=O)[C@@H]2[C@H]2c3ccccc3C=CN21 | -3.9 | -0.597 | 15.9 | / | 6.45* | 97.8* | ?
CCCc1nc(SCC(=O)N2CCN(c3ccccc3)CC2)c2c(=O)n(C)c(=O)n(C)c2n1 | -0.3 | -8.08* | 14.5 | -1.62 | 7.23* | -10 | -59.3
CC(C(=O)OCc1nnc(-c2ccccc2)o1)N1C(=O)c2ccccc2C1=O (stereo not given) | / | -0.0311 | / | / | -2.15* | -3.92 | -31
COC(=O)C1=C(C)Nc2ncnn2C1c1ccc(C)o1 (stereo not given) | -0.2 | 0.957 | -5.0 | -0.0962 | 8.3* | -31 | -44
O=C(Cc1cccs1)N1CCN(c2nc(-c3ccc(Cl)cc3)cs2)CC1 | -0.2 | 0.466 | 30.0 | 0.112 | 3.46* | -28.5* | -60.1
C1CCC(OCCN2CCN(CCOC3CCCCC3)CC2)CC1 | -1.1 | -2.17 | -15.9 | -0.162 | -1.25 | / | /
COc1ccc(OC)c(C(=O)c2coc3ccc(O)cc23)c1 | -1.3 | 0.0267 | 6.7 | -0.136 | -0.0498 | / | /
CC(C)C(c1nnnn1Cc1ccccc1)N(Cc1ccco1)Cc1cccs1 (stereo not given) | -2.0 | -1.2 | 57.2 | 0.865 | 12.8* | -10.9 | -13.8
SMILES | S1P3 ag | M1 antagonist | S1P1 ag pot | D1 allo mod | M1 agonist | M1 agonist conf | M4 ag counter
Cc1cccc2cc3c(N)c(C#N)sc3nc12 | -0.3 | 0.267 | -5.0 | 0.0738 | 8.56* | 8.88 | ?
O=C(CCn1nnc2ccccc21)N1CCC(O)(c2cccc(F)c2)CC1 | / | 1.23 | / | -0.495 | 0.537 | / | /
CN1CC=C2C(C#N)=C(N)C(C#N)(C#N)C(Cc3ccccc3)C2C1 (stereo not given) | -0.2 | -0.697 | -3.7 | -0.696 | 29.6* | 98.4* | 63
CCOC(=O)Cc1csc(NC(=O)CSc2nnc(-n3nc(C)cc3C)c3ccccc23)n1 | 0.6 | -0.722 | 14.6 | -0.298 | 4.71* | 0.183 | -19.7
CC(C)N1CC=C2C(C#N)=C(N)C(C#N)(C#N)C(c3ccccc3)C2C1 (stereo not given) | 5.0 | -0.296 | 12.5 | / | 225* | 427* | 400*
CCOc1ccc(C2=[N+]([O-])C(C)(C)N(O)C2(C)C)cc1 | 0.2 | 2.67* | -7.4 | -0.204 | 3.63* | -20.1 | ?
CCC1(C)Cc2c(sc3c2c(=O)n(C)c2nnc(SCc4ccccc4)n32)CO1 (stereo not given) | 19.9 | 0.146 | 7.4 | / | -0.00296 | / | /
O=S(=O)(Nc1ccc(N2CCCCC2)cc1)c1cccs1 | 0.2 | -0.0149 | 18.3 | 0.908 | 2.86 | / | /
CC(=O)OC1=C(C#N)Cn2ccc3cccc1c32 | -0.3 | 0.579 | -4.4 | -0.257 | 8.98* | 39.3 | 21.3
C=CCOc1c(Br)cc(CNn2nnnc2N)cc1OC | -1.1 | -0.00817 | 6.5 | -0.0873 | -0.563 | / | /
Cc1ccc(-c2ccc(=O)n(CC(=O)N3CCN(c4cccc(C)c4)C(C)C3)n2)cc1 (stereo not given) | -1.1 | -0.258 | 8.1 | 0.582 | 0.465 | / | /
O=C(CSc1nnc(-c2ccccc2)c(-c2ccccc2)n1)N1CCOCC1 | -2.0 | 0.271 | 7.5 | 0.0269 | 0.0153 | / | /
COc1cc(NC(=O)c2cc(OC)c(OC)c(OC)c2)c(OC)cc1NC(=O)CN1CCCCC1 | -0.7 | -0.172 | -4.4 | -3.27* | 3.91* | ? | -46.6
N#CC(C(=O)NCc1ccccc1)c1nc2ccccc2nc1N1CCCC1 (stereo not given) | -0.2 | -17.3* | -33.9 | 2.12 | 177* | 1394* | 794*
CCc1ccc(S(=O)(=O)NCc2cn3c(C)csc3n2)s1 | -0.7 | -1.63 | -8.0 | -0.96 | -3.11* | -7.53 | -26.5
Cc1nnc(N2C(=O)c3oc4ccccc4c(=O)c3C2c2ccco2)s1 (stereo not given) | -0.7 | -0.255 | -1.8 | -0.79 | 3.03* | ? | -44.3
CC(=O)Nc1cccc(-c2csc(NCc3ccco3)n2)c1 | 0.6 | -0.139 | 8.9 | -0.244 | 0.106 | / | /
CCc1ccc(CNC(=O)CN2C(=O)COc3ccccc32)cc1 | -0.5 | -0.344 | -11.8 | 0.21 | -0.788 | / | /
